Consider 14 molecules from PubChem BioAssay.

Assay [1] can be described thus: Her2 expression decrease, cell viability multiplex – SKBR3 breast tumor cells, AlphaScreen, ATP viability, primary screen (AID 461;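 active = Her2 level under about 52% in both replicate screens, with viability over 70% of control, limit read from the data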;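 for Her2 level: lower value means less Her2 protein in the cells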;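 for viability: percent of carrier control wells set as 100% viability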). Conditions: SKBR3 Her2 protein level, 18-24 h, measured here: SKBR3 viability, ATP luminescence, at 10 µM.
Assay [2] deals with Receptor tyrosine-protein kinase erbB-2 (Homo sapiens) (UniProt P04626). Described as above. Conditions: 18-24 h, at 10 µM, stronger effect = lower value.
A short description of assay [3]: reduced viability of SK-BR-3 breast cancer cells – cell-based, 24 h, human, pilot screen (AID 572).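 Note: compound exposure lasted between 18 and 24 h rather than exactly 24 h; 100% = carrier-treated control wells.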 The note with it: SK-BR-3 viability, CellTiter-Glo luminescence, at 10 µM, stronger effect = lower value. Background: ATP-based viability assays read luminescence as a measure of living cells.
The nature of assay [4]: HUVEC growth inhibition – cell-based, human, primary screen (AID 575;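 active = viability at or below 30% in both replicate assays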;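 note: 100% = median of untreated cell wells with 0.1% DMSO on each plate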). Conditions: HUVEC proliferation, CellTiter-Glo luminescence, 72 h; at 10 µM; stronger effect = lower value. The procedure, abridged:
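Test system: primary human umbilical vein endothelial cells; medium: endothelial basal medium with 2% FBS plus growth supplements; dosing: 10 µM compound only; times: 72 h treatment at 37 °C; signal: CTG luminescence; read-out: % viability relative to median vehicle-well signal on each plate; control set: vehicle and MePR control wells; plate: 384-well, collagen-coated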

The nature of assay [5]: H69AR cell proliferation blockers – human, duplicate replicates, primary screen (AID 580;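 active = viability at or under a set limit in both replicates, limit being median viability minus 3 SD, cut at about 48% in these data, passing the limit was not always enough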;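 note: 100% = mean luminescence of untreated wells and 0% = no signal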). Conditions: H69AR lung tumor cells viability, ATP luminescence, 72 h; at 10 µM; stronger effect = lower value.
Assay [6] can be described thus: MRP1 drug-resistance reversers in H69AR cells – cell-based, doxorubicin co-treatment, pilot screen (AID 601;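 active = viability loss from added drug above about 55%, and viability with drug at most 40%, in both replicates, limit read from the data, passing the limit was not always enough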). The note with it: CellTiter-Glo, 72 h, at 10 µM; for differential viability (reversal): stronger effect = higher value.
The nature of assay [7]: yeast transport mutant growth inhibition pilot in 384-well plates, post-Golgi transport modulator project (AID 636; in the data active = inhibition above about 31%). Conditions: absorbance 615 nm, about 18 h, stronger effect = higher value.
Assay [8] in a line: growth suppression of yeast trafficking mutant, preliminary HTS, modulators of trafficking downstream of Golgi apparatus project, 1536-format plate, OD 615 nm (AID 637; in the data active = inhibition above about 30%). Conditions: yeast transport mutant growth, absorbance 615 nm, 18 h; stronger effect = higher value.
The mark [9] stands for this setting: H69AR cells + 2 uM doxorubicin, measured here: viability with 2 uM doxorubicin, stronger effect = lower value.
Setting [10] is: H69AR cells, compound alone cytotoxicity.

By viability is commonly meant a read-out of living cells in per cent, often relative to untreated cells. One may read the inhibition as the relative decrease from the control value, in per cent.

The structures appear in SMILES notation. Activity calls are given as the source filed them.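 Rule for the calls, unless noted: active = viability at or below 10% of carrier control in both of two separate runs; inconclusive = viability at or below 10% in only one of the two runs; inactive = the rest.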

Sequence of Receptor tyrosine-protein kinase erbB-2 (Homo sapiens) (P04626 whole entry, looked up): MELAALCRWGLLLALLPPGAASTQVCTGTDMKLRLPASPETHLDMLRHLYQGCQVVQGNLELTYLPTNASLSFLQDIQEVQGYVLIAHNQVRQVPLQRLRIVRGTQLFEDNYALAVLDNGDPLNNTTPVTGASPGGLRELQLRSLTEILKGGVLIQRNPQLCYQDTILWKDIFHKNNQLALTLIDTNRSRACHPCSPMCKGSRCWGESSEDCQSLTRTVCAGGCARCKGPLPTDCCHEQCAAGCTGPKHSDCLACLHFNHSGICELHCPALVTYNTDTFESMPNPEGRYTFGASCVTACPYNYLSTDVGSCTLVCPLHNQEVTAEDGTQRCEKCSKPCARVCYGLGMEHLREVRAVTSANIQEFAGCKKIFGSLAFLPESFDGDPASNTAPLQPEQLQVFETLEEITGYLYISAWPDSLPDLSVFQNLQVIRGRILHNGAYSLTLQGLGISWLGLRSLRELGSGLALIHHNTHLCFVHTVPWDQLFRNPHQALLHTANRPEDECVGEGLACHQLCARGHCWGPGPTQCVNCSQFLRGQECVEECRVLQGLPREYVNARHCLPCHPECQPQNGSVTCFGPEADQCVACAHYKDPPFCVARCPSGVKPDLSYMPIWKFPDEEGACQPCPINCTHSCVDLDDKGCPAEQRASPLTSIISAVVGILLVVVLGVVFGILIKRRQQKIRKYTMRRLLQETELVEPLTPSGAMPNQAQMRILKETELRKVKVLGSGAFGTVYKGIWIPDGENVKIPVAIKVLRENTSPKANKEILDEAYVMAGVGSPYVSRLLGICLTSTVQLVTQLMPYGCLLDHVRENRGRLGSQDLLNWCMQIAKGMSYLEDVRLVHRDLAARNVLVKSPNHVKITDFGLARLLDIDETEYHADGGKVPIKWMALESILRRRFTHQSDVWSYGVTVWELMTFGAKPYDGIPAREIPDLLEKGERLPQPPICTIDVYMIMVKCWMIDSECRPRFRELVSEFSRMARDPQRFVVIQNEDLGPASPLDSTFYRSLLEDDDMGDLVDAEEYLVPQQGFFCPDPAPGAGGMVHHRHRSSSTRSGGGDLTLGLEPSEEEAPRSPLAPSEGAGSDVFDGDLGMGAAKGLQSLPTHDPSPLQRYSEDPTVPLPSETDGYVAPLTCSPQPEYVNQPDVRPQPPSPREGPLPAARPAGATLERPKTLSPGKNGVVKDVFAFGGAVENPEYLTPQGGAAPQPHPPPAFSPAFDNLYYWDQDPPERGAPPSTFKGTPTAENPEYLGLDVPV

Regarding `CCc1cc(C(=O)OC)c(NC(=O)CCC(=O)O)s1`, the viability in assay [1] was 96.5%; in assay [3], 96.5% (inactive); in assay [4], 87.6% (inactive); in assay [5], 107% (inactive); in assay [6] (setting [9]) it was 89.1%; in assay [6] (setting [10]) it was 107%. Besides, the Her2 level in assay [2] is 96% (inactive). In addition, the differential viability (reversal) in assay [6] (H69AR cells + 2 uM doxorubicin) was 17.8% (inactive). In addition, the inhibition in assay [7] is -2.53% (inactive); in assay [8] it was 0% (inactive).

As for `CCOC(=O)N1CCN(c2c(NCCCOC(C)C)c(=O)c2=O)CC1`, the viability was 97.5% in assay [1]; 97.5% (inactive) in assay [3]; 86.8% (inactive) in assay [4]; 97.5% (inactive) in assay [5]; 89.8% in assay [6] (setting [9]); 97.5% in assay [6] (setting [10]). Also, the Her2 level in assay [2] was 90% (inactive). The differential viability (reversal) in assay [6] (H69AR cells + 2 uM doxorubicin) was 7.67% (inactive). Also, the inhibition in assay [7] was -3.47% (inactive); in assay [8], -0.98% (inactive).

`CCC1CCCCN1C(=O)Cn1c(C(=O)OC)cc2sc(Cl)cc21` (stereo not given): the viability in assay [1] is 76.5%; in assay [3] it was 76.5% (inactive); in assay [4] it was 89.2% (inactive); in assay [5], 71.4% (inactive); in assay [6] (setting [9]), 88.4%; in assay [6] (setting [10]), 71.4%. Also, the Her2 level in assay [2] was 103% (inactive). Also, in assay [6] (H69AR cells + 2 uM doxorubicin), the differential viability (reversal) is -17% (inactive). In addition, the inhibition was -0.64% (inactive) in assay [7] and -0.67% (inactive) in assay [8].

As to `c1ccc2c(Cn3ccnc3)c[nH]c2c1`, the viability in assay [1] was 109%; in assay [3], 109% (inactive); in assay [4], 85.3% (inactive); in assay [5] it was 86% (inactive); in assay [6] (setting [9]), 91.4%; in assay [6] (setting [10]) it was 86%. For the same molecule, the Her2 level in assay [2] is 114% (inactive). Moreover, the differential viability (reversal) in assay [6] (H69AR cells + 2 uM doxorubicin) was -5.34% (inactive). Moreover, the figures for the inhibition in assay [7] and in assay [8] were -5.19% (inactive) and -2.62% (inactive), respectively.

In the case of `CCn1c(SCC(=O)c2ccc(F)cc2)nnc1-c1ccoc1C`, the viability in assay [1] is 104%; in assay [3] it was 104% (inactive); in assay [4], 104% (inactive); in assay [5] it was 106% (inactive); in assay [6] (setting [9]), 86.9%; in assay [6] (setting [10]), 106%. Further, the Her2 level in assay [2] is 97.5% (inactive). Further, the differential viability (reversal) in assay [6] (H69AR cells + 2 uM doxorubicin) is 19.3% (inactive). Also, the inhibition is -6.1% (inactive) in assay [7] and -0.95% (inactive) in assay [8].

Take `O=C(c1ccccc1Oc1nnnn1-c1ccccc1)N1CCOCC1`: the viability in assay [1] is 89.5%; in assay [3], 89.5% (inactive); in assay [4] it was 67.6% (inactive); in assay [5], 79.6% (inactive); in assay [6] (setting [9]) it was 71.9%; in assay [6] (setting [10]), 79.6%. Also, in assay [2], the Her2 level was 84% (inactive). Also, the differential viability (reversal) in assay [6] (H69AR cells + 2 uM doxorubicin) is 7.74% (inactive). Besides, the inhibition in assay [7] is -2.31% (inactive); in assay [8] it was -5.67% (inactive).

Consider `COc1ccc(C(=O)NCc2nnc(SCC(=O)Nc3cc(C)cc(C)c3)o2)cc1OC`, for which the viability in assay [1] is 89.5%; in assay [3], 89.5% (inactive); in assay [4] it was 99.6% (inactive); in assay [5], 89.3% (inactive); in assay [6] (setting [9]) it was 82%; in assay [6] (setting [10]) it was 89.3%. The Her2 level in assay [2] is 102% (inactive). Also, the differential viability (reversal) in assay [6] (H69AR cells + 2 uM doxorubicin) is 7.32% (inactive). The inhibition was 0.13% (inactive) in assay [7] and 1.33% (inactive) in assay [8].

Consider `O=C(COc1ccccc1)Nc1nc2ccccc2[nH]1`, for which the viability in assay [1] was 91.5%; in assay [3] it was 91.5% (inactive); in assay [4], 92.5% (inactive); in assay [5], 91.5% (inactive); in assay [6] (setting [9]) it was 85.6%; in assay [6] (setting [10]) it was 91.5%. Moreover, the Her2 level in assay [2] was 93% (inactive). In assay [6] (H69AR cells + 2 uM doxorubicin), the differential viability (reversal) is 5.92% (inactive). Besides, the inhibition is -1.04% (inactive) in assay [7] and -3.93% (inactive) in assay [8].

With `COC(=O)Nc1ccc(NC(C)=O)cc1`, the viability in assay [1] was 96%; in assay [3] it was 96% (inactive); in assay [4], 103% (inactive); in assay [5], 91% (inactive); in assay [6] (setting [9]), 82.1%; in assay [6] (setting [10]), 91%. Moreover, the Her2 level in assay [2] was 116% (inactive). The differential viability (reversal) in assay [6] (H69AR cells + 2 uM doxorubicin) was 8.88% (inactive). In addition, the results for the inhibition in assay [7] and in assay [8] were 5.84% (inactive) and -8.36% (inactive), respectively.

Consider `CN(C)S(=O)(=O)c1ccc(/C(O)=C2/C(=O)C(=O)N(CCN3CCCCC3)C2c2cccnc2)cc1` (stereo not given), for which the viability is 87% in assay [1]; 87% (inactive) in assay [3]; 92.1% (inactive) in assay [4]; 87.3% (inactive) in assay [5]; 90.7% in assay [6] (setting [9]); 87.3% in assay [6] (setting [10]). Besides, the Her2 level in assay [2] was 166% (inactive). The differential viability (reversal) in assay [6] (H69AR cells + 2 uM doxorubicin) was -3.39% (inactive). Further, the inhibition in assay [7] was 6.54% (inactive); in assay [8], 11.3% (inactive).

On to `CCc1ccccc1NC(=O)CCc1nc(-c2ccc(C)cc2)no1`, for which the viability in assay [1] is 95%; in assay [3], 95% (inactive); in assay [4], 83% (inactive); in assay [5], 99.3% (inactive); in assay [6] (setting [9]) it was 96.2%; in assay [6] (setting [10]), 99.3%. In assay [2], the Her2 level was 71.5% (inactive). Further, in assay [6] (H69AR cells + 2 uM doxorubicin), the differential viability (reversal) is 3.1% (inactive). Also, the inhibition in assay [7] is -4.61% (inactive); in assay [8], -3.67% (inactive).

On to `O=C(O)c1cc2c(s1)CCCC2`, for which the viability is 88.5% in assay [1]; 88.5% (inactive) in assay [3]; 104% (inactive) in assay [4]; 89.9% (inactive) in assay [5]; 91.1% in assay [6] (setting [9]); 89.9% in assay [6] (setting [10]). Besides, the Her2 level in assay [2] was 93% (inactive). Also, the differential viability (reversal) in assay [6] (H69AR cells + 2 uM doxorubicin) is -1.15% (inactive). The figures for the inhibition in assay [7] and in assay [8] were -1.03% (inactive) and -7.83% (inactive), respectively.

Regarding `CN1C(=O)CC(C(=O)Nc2ccc(F)cc2)SC1=Nc1ccc2c(c1)OCO2` (stereo not given), the viability in assay [1] was 88%; in assay [3], 88% (inactive); in assay [4], 95% (inactive); in assay [5], 82.5% (inactive); in assay [6] (setting [9]) it was 79.6%; in assay [6] (setting [10]), 82.5%. Also, the Her2 level in assay [2] was 73% (inactive). In addition, the differential viability (reversal) in assay [6] (H69AR cells + 2 uM doxorubicin) is 2.84% (inactive). The inhibition in assay [7] is -7.16% (inactive); in assay [8], 0.83% (inactive).

For the molecule `Cc1cnc(C(=O)Nc2ccc(N3CCOCC3)cc2)cn1`, the viability in assay [1] was 95%; in assay [3], 95% (inactive); in assay [4], 116% (inactive); in assay [5], 100% (inactive); in assay [6] (setting [9]) it was 88.5%; in assay [6] (setting [10]), 100%. For the same molecule, in assay [2], the Her2 level was 87% (inactive). Besides, the differential viability (reversal) in assay [6] (H69AR cells + 2 uM doxorubicin) was 11.7% (inactive). Moreover, the figures for the inhibition in assay [7] and in assay [8] were -1.32% (inactive) and -1.45% (inactive), respectively.
